Assays:
[1] = target: CYP2C9 (Homo sapiens, UniProt P11712); experiment: Inhibition of CYP2C9 in human liver microsomes assessed as remaining activity at 10 uM using diclofenac as substrate preincubated for 5 mins followed by addition of NADPH generating system and incubated for 15 mins by LC/MS relative to control; format: ADME; conditions: probe diclofenac, time 20 min, read-out: Activity
Outline: (§1)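 Human liver microsomes (0.25 mg/mL) in 0.1 M phosphate pH 7.4 with a five-substrate cocktail: phenacetin 50 μM, diclofenac 10 μM, S-mephenytoin 100 μM, dextromethorphan 5 μM, midazolam 2.5 μM. Compound at 0 (control) or 10 μM. Preincubated 5 min at 37 °C, NADPH-generating system added, 15 min at 37 °C. Stopped with acetonitrile plus internal standard; substrate metabolites measured by LC/MS.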

[2] = Cmax in ICR mouse plasma at 10 mg/kg, ip measured upto 8 hrs by LC-MS/MS analysis; format: ADME, organism-based; parameters: route intraperitoneal, dose 10 mg/kg, time <=8
Outline: (§2)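 Male ICR mice, 7–8 weeks, 30 ± 5 g; single dose 1 mg/kg iv or 10 mg/kg ip (n = 4 each). Carotid artery blood at 0, 0.08 (iv only), 0.25, 0.5, 1, 2, 4, 6, 8 h. Plasma precipitated with acetonitrile containing internal standard, quantified by LC–MS/MS. Parameters by non-compartmental analysis; AUClast by trapezoidal rule; values mean ± SD.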

[3] = target: 5-hydroxytryptamine receptor 2B (Homo sapiens, UniProt P41595); experiment: Binding affinity to 5-HT2BR (unknown origin)
Outline: (§3)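 Run by the NIMH Psychoactive Drug Screening Program as competition radioligand binding on crude membranes of cells expressing the recombinant receptor. Eleven dilutions (0.05 nM–50 μM, prepared at 5× assay concentration) were made in 50 mM Tris-HCl, 10 mM MgCl₂, 1 mM EDTA, pH 7.4. Incubation was 1.5 h at rt in the dark, followed by GF/B filtration (0.3% PEI) and scintillation counting. IC₅₀ was converted to Ki; at least triplicate.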

[4] = Half life in ICR mouse plasma at 10 mg/kg, ip measured upto 8 hrs by LC-MS/MS; format: ADME, organism-based; outline: as §2
[5] = Tmax in ICR mouse plasma at 10 mg/kg, ip measured upto 8 hrs by LC-MS/MS analysis; format: ADME, organism-based; outline: as §2
[6] = target: 5-hydroxytryptamine receptor 6 (Homo sapiens, UniProt P50406); experiment: Binding affinity to 5-HT6R (unknown origin); outline: as §3
[7] = target: CYP3A4 (Homo sapiens, UniProt P08684); experiment: Inhibition of CYP3A4 in human liver microsomes assessed as remaining activity at 10 uM using midazolam as substrate preincubated for 5 mins followed by addition of NADPH generating system and incubated for 15 mins by LC/MS relative to control; format: ADME; conditions: probe midazolam, time 20 min, read-out: Activity; outline: as §1
[8] = MRTinfinity in ICR mouse plasma at 1 mg/kg, iv measured upto 8 hrs by LC-MS/MS analysis; format: ADME, organism-based; outline: as §2
[9] = Stability of compound in human liver microsomes assessed as compound remaining at 1 uM preincubated for 5 mins followed by addition of NADPH generating system and incubated for 30 mins by LC/MS relative to control; format: ADME, Microsome; conditions: time 35 min, read-out: Stability
Outline: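 Human liver microsomes (0.5 mg/mL) in 0.1 M phosphate pH 7.4 with compound at 1 μM. Preincubated 5 min at 37 °C, then NADPH-generating system added and incubated 30 min at 37 °C. Quenched with acetonitrile containing internal standard, centrifuged, and supernatant analysed by LC/MS as percent compound remaining; verapamil as reference.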

[10] = target: T1, 5-hydroxytryptamine receptor 3A (Homo sapiens, UniProt P46098); experiment: Binding affinity to 5-HT3R (unknown origin); outline: as §3
T1 sequence (P46098 whole entry): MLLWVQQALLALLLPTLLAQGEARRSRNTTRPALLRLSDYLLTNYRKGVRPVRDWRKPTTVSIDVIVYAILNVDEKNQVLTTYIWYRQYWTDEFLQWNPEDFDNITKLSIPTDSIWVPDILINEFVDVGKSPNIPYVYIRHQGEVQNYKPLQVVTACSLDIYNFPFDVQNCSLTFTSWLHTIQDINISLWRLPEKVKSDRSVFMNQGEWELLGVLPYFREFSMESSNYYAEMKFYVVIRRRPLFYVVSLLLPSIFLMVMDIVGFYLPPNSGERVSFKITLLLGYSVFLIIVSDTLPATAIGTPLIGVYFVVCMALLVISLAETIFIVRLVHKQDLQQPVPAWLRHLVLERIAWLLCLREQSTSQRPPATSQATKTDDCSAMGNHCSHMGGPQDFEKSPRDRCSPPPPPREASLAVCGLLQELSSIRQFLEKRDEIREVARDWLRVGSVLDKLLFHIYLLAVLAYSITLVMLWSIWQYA

[11] = target: T2, CYP1A2 (Homo sapiens, UniProt P05177); experiment: Inhibition of CYP1A2 in human liver microsomes assessed as remaining activity at 10 uM using phenacetin as substrate preincubated for 5 mins followed by addition of NADPH generating system and incubated for 15 mins by LC/MS relative to control; format: ADME; conditions: probe phenacetin, time 20 min, read-out: Activity; outline: as §1
T2 sequence (P05177 whole entry): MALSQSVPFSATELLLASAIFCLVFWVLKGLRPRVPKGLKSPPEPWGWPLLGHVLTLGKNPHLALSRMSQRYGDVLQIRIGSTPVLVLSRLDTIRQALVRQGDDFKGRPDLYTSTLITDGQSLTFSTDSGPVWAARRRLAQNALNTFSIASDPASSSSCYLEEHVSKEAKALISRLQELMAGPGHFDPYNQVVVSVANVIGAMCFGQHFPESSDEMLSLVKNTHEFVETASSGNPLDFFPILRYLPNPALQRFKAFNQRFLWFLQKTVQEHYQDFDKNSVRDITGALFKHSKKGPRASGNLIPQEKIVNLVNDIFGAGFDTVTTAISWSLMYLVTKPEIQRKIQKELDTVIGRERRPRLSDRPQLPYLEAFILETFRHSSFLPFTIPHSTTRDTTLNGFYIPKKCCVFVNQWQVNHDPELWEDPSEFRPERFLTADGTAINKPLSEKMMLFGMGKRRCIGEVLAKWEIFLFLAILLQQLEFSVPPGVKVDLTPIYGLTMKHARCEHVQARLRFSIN

[12] = target: 5-hydroxytryptamine receptor 1D (Homo sapiens, UniProt P28221); experiment: Binding affinity to 5-HT1DR (unknown origin); outline: as §3
[13] = test system: Mus musculus; experiment: Effect on wild type mouse assessed as time taken for duration of self grooming at 5 mg/kg, ip pretreated for 10 mins in presence of SB269970 followed by compound addition and measured after 30 mins under 40 lux lighting (reference value: 43.7 +/- 10.8 sec); format: functional; conditions: 0.5 h
[14] = Clearance in ICR mouse plasma at 1 mg/kg, iv measured upto 8 hrs by LC-MS/MS analysis; format: ADME, organism-based; outline: as §2

5-hydroxytryptamine receptor 1D, sequence (P28221 whole entry): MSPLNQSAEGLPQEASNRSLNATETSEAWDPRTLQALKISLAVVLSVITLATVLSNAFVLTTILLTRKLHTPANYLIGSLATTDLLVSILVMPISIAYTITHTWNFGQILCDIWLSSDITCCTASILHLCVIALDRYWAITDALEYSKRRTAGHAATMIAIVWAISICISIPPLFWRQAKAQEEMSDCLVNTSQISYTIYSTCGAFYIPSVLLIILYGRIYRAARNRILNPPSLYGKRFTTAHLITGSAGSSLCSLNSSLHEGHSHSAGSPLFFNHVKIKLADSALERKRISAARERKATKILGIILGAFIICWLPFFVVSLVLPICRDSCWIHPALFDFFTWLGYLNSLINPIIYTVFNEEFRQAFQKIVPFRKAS
CYP2C9, sequence (P11712 whole entry): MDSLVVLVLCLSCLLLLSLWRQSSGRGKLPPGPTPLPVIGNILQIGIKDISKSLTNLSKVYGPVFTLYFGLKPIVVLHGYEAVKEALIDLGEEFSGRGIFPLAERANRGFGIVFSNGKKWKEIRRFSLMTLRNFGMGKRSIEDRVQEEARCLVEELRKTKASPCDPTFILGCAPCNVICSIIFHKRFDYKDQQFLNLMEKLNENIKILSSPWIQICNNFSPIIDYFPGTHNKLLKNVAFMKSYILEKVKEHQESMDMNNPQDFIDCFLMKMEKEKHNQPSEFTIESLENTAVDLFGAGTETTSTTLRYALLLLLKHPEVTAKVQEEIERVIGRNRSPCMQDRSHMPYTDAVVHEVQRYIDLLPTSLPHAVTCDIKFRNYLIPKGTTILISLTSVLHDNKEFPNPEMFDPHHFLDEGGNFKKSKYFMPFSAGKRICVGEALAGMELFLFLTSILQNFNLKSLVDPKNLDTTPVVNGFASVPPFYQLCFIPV
CYP3A4, sequence (P08684 whole entry): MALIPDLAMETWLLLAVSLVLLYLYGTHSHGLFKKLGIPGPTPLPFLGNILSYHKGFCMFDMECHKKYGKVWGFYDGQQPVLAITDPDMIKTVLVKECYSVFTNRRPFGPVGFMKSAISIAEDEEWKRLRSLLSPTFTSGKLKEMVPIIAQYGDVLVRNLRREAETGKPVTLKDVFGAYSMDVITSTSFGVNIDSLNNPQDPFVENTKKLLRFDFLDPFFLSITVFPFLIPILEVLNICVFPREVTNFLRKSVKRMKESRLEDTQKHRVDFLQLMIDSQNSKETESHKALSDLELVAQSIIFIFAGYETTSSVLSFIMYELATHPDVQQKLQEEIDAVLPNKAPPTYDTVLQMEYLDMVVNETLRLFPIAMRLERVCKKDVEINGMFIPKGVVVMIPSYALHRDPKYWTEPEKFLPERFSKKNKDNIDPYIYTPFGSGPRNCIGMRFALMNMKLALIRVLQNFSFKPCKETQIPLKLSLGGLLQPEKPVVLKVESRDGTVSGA
5-hydroxytryptamine receptor 6, sequence (P50406 whole entry): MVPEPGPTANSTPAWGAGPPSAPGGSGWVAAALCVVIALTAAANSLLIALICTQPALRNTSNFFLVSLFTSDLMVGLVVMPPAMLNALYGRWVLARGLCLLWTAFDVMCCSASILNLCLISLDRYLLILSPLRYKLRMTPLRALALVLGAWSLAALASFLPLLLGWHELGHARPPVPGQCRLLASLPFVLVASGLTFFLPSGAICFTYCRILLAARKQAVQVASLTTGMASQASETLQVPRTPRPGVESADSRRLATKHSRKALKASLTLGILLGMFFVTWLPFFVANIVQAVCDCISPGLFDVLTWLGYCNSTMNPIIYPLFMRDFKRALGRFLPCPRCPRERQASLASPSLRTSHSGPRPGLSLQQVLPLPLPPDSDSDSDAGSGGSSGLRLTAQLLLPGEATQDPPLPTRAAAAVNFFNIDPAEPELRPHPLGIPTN
5-hydroxytryptamine receptor 2B, sequence (P41595 whole entry): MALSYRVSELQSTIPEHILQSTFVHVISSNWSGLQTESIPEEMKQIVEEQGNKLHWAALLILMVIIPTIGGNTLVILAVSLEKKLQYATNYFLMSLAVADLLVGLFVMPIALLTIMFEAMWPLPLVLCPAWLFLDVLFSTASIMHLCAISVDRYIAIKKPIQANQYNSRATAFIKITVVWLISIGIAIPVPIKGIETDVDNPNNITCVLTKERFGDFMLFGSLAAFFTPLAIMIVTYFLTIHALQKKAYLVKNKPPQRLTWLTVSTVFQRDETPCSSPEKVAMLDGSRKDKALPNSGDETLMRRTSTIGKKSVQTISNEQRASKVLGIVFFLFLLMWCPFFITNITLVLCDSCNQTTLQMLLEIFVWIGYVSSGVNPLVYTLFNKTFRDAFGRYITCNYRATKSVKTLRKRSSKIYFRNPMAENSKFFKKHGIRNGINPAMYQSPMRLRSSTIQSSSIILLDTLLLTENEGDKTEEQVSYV

Question: For `CCNCCc1ccc(Cl)c(-c2ccccc2OC)c1.Cl`, which activity at 0.25 h, 10 µM [1] is on record?
Answer: > 100%

Question: What about the Cmax [2] of the same molecule?
Answer: 348 ng/mL

Question: What about the Ki [3] of the same molecule?
Answer: 130 nM

Question: What about the half-life [4] of the same molecule?
Answer: 60 min

Question: What about the Tmax [5] of the same molecule?
Answer: 24 min

Question: What about the Ki [6] of the same molecule?
Answer: > 10000 nM

Question: What about the activity at 0.25 h, 10 µM [7] of the same molecule?
Answer: 98.5%

Question: And the MRT inf [8]?
Answer: 42 min

Question: And the remaining at 0.5 h, 1 µM [9]?
Answer: 71.5%

Question: And the Ki [10]?
Answer: > 10000 nM

Question: What about the activity at 0.25 h, 10 µM [11] of the same molecule?
Answer: 94.3%

Question: What about the Ki [12] of the same molecule?
Answer: 5.3 nM

Question: And the Time [13]?
Answer: 70.8 s

Question: And the clearance [14]?
Answer: 478 mL/min/kg

— ChEMBL document CHEMBL5038590, “Discovery of G Protein-Biased Ligands against 5-HT7R” (J Med Chem, 2021)
